The values below come from ChEMBL document CHEMBL1129348, “Effects of modifications of residues in position 3 of dynorphin A(1-11)-NH2 on kappa receptor selectivity and potency” (J Med Chem, 1996).

One may read the IC50 as the point on the concentration scale where inhibition reaches its midpoint. By Inhibition is commonly meant the drop in the measured response relative to a control, in per cent. Low values mean little suppression, high ones strong suppression. By inhibition is commonly meant the relative decrease from the control value, in per cent.

Experiment [1] deals with Kappa-type opioid receptor (Cavia porcellus, UniProt P41144). Briefly: Inhibition of binding [3H][…] at Opioid receptor kappa 1 of guinea pig brain membrane (GPB) homogenates. The method, boiled down: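 Whole-brain membranes from adult male guinea pigs (200–400 g) were used. Mean ± SEM of three or more independent measurements.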
A short description of experiment [2]: Ratio between IC50 of GPI and GPB. The format is functional.
For experiment [3], the target named is Mu-type opioid receptor (Cavia porcellus, UniProt P97266). The experiment is described as follows: Inhibition of binding [3H]DAMGO at Opioid receptor mu 1 of guinea pig brain membrane (GPB) homogenates. The method, boiled down:
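Membranes from whole brains of adult male guinea pigs (200–400 g). Displacement of [3H]DAMGO at 1.0 nM for mu sites, with 180 min incubation. Values come from at least three independent measurements and are given as mean ± SEM.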

The species entered for experiment [4] is Cavia porcellus. Briefly: Evaluated for its ability to inhibit the electrically evoked contraction of the guinea pig ileum(GPI). The format is functional. In a few lines:
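Strips of guinea pig ileum longitudinal muscle–myenteric plexus were electrically stimulated and inhibition of contraction was recorded. IC50 and its standard error came from fitting mean data to the Hill equation by nonlinear least squares. Selected analogues were retested with 1000 nM CTAP as mu antagonist to look for a shift.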

Experiment [5] concerns Opioid receptors mu & kappa (Cavia porcellus). Briefly: Selectivity ratio between mu and kappa opioid receptor from guinea pig brain homogenate.
Experiment [6] concerns Opioid receptors delta & kappa (Cavia porcellus). The experiment is described as follows: Selectivity ratio between delta and kappa opioid receptor from guinea pig brain homogenate.
The species named for experiment [7] is Cavia porcellus. Briefly: Compound was evaluated for its ability to inhibit the electrically evoked contraction of the guinea pig ileum(GPI).at concentration of 60 uM. In kind it is functional.
For experiment [8], the species on record is Cavia porcellus. Briefly: Ability to inhibit the electrically evoked contraction of the guinea pig ileum(GPI)at concentration of 30 uM. In kind it is functional.
The species named for experiment [9] is Cavia porcellus. Briefly: Ability to inhibit the electrically evoked contraction of the guinea pig ileum(GPI).at concentration of 30 uM. In kind it is functional.
The target of experiment [10] is Delta-type opioid receptor (Mus musculus) (UniProt P32300). The experiment is described as follows: Agonistic activity towards Opioid receptor delta 1 was determined by evaluating the inhibitory activity towards electrically stimulated mouse vas deferens. Particulars: concentration not given here.
Experiment [11] is filed under the species Cavia porcellus. The experiment is described as follows: Ability to inhibit the electrically evoked contraction of the guinea pig ileum(GPI).at concentration of 60 uM. The format is functional.

Sequence of Kappa-type opioid receptor (P41144 whole entry): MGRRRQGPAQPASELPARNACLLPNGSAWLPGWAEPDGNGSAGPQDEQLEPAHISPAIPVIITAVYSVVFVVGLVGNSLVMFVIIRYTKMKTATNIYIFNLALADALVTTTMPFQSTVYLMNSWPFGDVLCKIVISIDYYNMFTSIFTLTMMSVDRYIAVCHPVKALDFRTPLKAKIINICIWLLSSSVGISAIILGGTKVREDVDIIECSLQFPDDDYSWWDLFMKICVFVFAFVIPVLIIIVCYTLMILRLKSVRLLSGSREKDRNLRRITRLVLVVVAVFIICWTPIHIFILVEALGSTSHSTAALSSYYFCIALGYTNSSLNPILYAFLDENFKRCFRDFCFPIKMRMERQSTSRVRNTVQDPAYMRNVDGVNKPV
Sequence of Mu-type opioid receptor (P97266 whole entry): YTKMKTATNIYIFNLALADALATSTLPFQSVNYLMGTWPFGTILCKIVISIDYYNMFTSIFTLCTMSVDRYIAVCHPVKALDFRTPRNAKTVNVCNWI
Sequence of Delta-type opioid receptor (Mus musculus) (P32300 whole entry, looked up): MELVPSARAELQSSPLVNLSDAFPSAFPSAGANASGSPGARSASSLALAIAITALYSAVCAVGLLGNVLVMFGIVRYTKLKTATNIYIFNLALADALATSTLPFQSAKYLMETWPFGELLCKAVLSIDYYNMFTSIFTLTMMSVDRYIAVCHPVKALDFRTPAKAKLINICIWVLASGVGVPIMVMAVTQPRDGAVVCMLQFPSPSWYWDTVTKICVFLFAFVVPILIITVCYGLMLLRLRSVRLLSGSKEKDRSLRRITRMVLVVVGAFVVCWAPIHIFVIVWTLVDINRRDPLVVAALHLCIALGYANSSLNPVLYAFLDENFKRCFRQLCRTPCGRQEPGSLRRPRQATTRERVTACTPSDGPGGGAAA

Take `CC[C@H](C)[C@H](NC(=O)[C@H](CCCN=C(N)N)NC(=O)[C@H](CCCN=C(N)N)NC(=O)[C@H](CC(C)C)NC(=O)[C@H](Cc1ccccc1)NC(=O)[C@H](Cc1ccc(O)cc1)NC(=O)CNC(=O)[C@@H](N)Cc1ccc(O)cc1)C(=O)N[C@@H](CCCN=C(N)N)C(=O)N1CCC[C@H]1C(=O)N[C@@H](CCCCN)C(N)=O`: the IC50 in experiment [1] was 8.9 nM; in experiment [3] it was 290 nM; in experiment [4] it was 220 nM. In [2], the Ratio was found to be 25.

Regarding `CC[C@H](C)[C@H](NC(=O)[C@H](CCCN=C(N)N)NC(=O)[C@H](CCCN=C(N)N)NC(=O)[C@H](CC(C)C)NC(=O)[C@H](Cc1ccccc1)NC(=O)[C@H](NC(=O)CNC(=O)[C@@H](N)Cc1ccc(O)cc1)[C@@H](C)c1ccccc1)C(=O)N[C@@H](CCCN=C(N)N)C(=O)N1CCC[C@H]1C(=O)N[C@@H](CCCCN)C(N)=O`, the Ratio in experiment [5] worked out at 20; in [6] it was 112; in experiment [2], 467. Moreover, the values for the IC50 in [1], in experiment [3] and in [4] were 6 nM, 112 nM and 2800 nM, respectively.

Consider `CC[C@H](C)[C@H](NC(=O)[C@H](CCCN=C(N)N)NC(=O)[C@H](CCCN=C(N)N)NC(=O)[C@H](CC(C)C)NC(=O)[C@H](Cc1ccccc1)NC(=O)CNC(=O)CNC(=O)[C@@H](N)Cc1ccc(O)cc1)C(=O)N[C@@H](CCCN=C(N)N)C(=O)N1CCC[C@H]1C(=O)N[C@@H](CCCCN)C(N)=O`, for which, in experiment [4], the IC50 turned out to be 1 nM. This lies in the single-digit nanomolar range.

Take `CC[C@H](C)[C@H](NC(=O)[C@H](CCCN=C(N)N)NC(=O)[C@H](CCCN=C(N)N)NC(=O)[C@H](CC(C)C)NC(=O)[C@H](Cc1ccccc1)NC(=O)[C@@H](CCCN=C(N)N)NC(=O)CNC(=O)[C@@H](N)Cc1ccc(O)cc1)C(=O)N[C@@H](CCCN=C(N)N)C(=O)N1CCC[C@H]1C(=O)N[C@@H](CCCCN)C(N)=O`: the Ratio in experiment [5] was 22; in [6], above 260; in [2] it was above 260.

For `CC[C@@H](C)[C@@H](NC(=O)CNC(=O)[C@@H](N)Cc1ccc(O)cc1)C(=O)N[C@@H](Cc1ccccc1)C(=O)N[C@@H](CC(C)C)C(=O)N[C@@H](CCCN=C(N)N)C(=O)N[C@@H](CCCN=C(N)N)C(=O)N[C@H](C(=O)N[C@@H](CCCN=C(N)N)C(=O)N1CCC[C@H]1C(=O)N[C@@H](CCCCN)C(N)=O)[C@@H](C)CC`, the Ratio in [5] was 19; in experiment [6], 260; in experiment [2] it was above 1100. Further, the IC50 in [1] was 55 nM; in experiment [3], 1030 nM. In experiment [7], the Inhibition came to 5.7%.

For `CC[C@H](C)[C@H](NC(=O)[C@H](CCCN=C(N)N)NC(=O)[C@H](CCCN=C(N)N)NC(=O)[C@H](CC(C)C)NC(=O)[C@H](Cc1ccccc1)NC(=O)[C@H](CCC(=O)O)NC(=O)CNC(=O)[C@@H](N)Cc1ccc(O)cc1)C(=O)N[C@@H](CCCN=C(N)N)C(=O)N1CCC[C@H]1C(=O)N[C@@H](CCCCN)C(N)=O`, the Ratio in experiment [5] was 44; in [6], 20; in experiment [2], above 200. Also, the results for the IC50 in experiment [1] and in experiment [3] were 150 nM and 6600 nM, respectively. The same molecule displayed an inhibition at 30 µM in experiment [8] of 48%.

In the case of `CC[C@H](C)[C@H](NC(=O)[C@H](CCCN=C(N)N)NC(=O)[C@H](CCCN=C(N)N)NC(=O)[C@H](CC(C)C)NC(=O)[C@H](Cc1ccccc1)NC(=O)[C@@H](CCC(=O)O)NC(=O)CNC(=O)[C@@H](N)Cc1ccc(O)cc1)C(=O)N[C@@H](CCCN=C(N)N)C(=O)N1CCC[C@H]1C(=O)N[C@@H](CCCCN)C(N)=O`, the Ratio in [5] is 2.3; in experiment [6], 12; in experiment [2] it was 5. The molecule also showed a concentration for half-maximal inhibition (IC50) in experiment [4] of 5700 nM.

Turning to `CC[C@H](C)[C@H](NC(=O)[C@H](CCCN=C(N)N)NC(=O)[C@H](CCCN=C(N)N)NC(=O)[C@H](CC(C)C)NC(=O)[C@H](Cc1ccccc1)NC(=O)[C@H](CCCCN)NC(=O)CNC(=O)[C@@H](N)Cc1ccc(O)cc1)C(=O)N[C@@H](CCCN=C(N)N)C(=O)N1CCC[C@H]1C(=O)N[C@@H](CCCCN)C(N)=O`, the Ratio in [5] was 31; in [6], above 330; in [2] it was above 120. The IC50 in experiment [1] worked out at 240 nM; in experiment [3], 7400 nM. In experiment [9], 30 µM produced 15.6% inhibition. This molecule yielded an inhibition in experiment [10] of 30%.

As for `CC[C@H](C)[C@H](NC(=O)CNC(=O)[C@@H](N)Cc1ccc(O)cc1)C(=O)N[C@@H](Cc1ccccc1)C(=O)N[C@@H](CC(C)C)C(=O)N[C@@H](CCCN=C(N)N)C(=O)N[C@@H](CCCN=C(N)N)C(=O)N[C@H](C(=O)N[C@@H](CCCN=C(N)N)C(=O)N1CCC[C@H]1C(=O)N[C@@H](CCCCN)C(N)=O)[C@@H](C)CC`, the Ratio was 22 in experiment [5] and 12 in experiment [2]. Also, the IC50 worked out at 40 nM in experiment [1], 860 nM in [3] and 460 nM in experiment [4].

Regarding `CC[C@H](C)[C@H](NC(=O)[C@H](CCCN=C(N)N)NC(=O)[C@H](CCCN=C(N)N)NC(=O)[C@H](CC(C)C)NC(=O)[C@H](Cc1ccccc1)NC(=O)[C@@H](Cc1ccc(O)cc1)NC(=O)CNC(=O)[C@@H](N)Cc1ccc(O)cc1)C(=O)N[C@@H](CCCN=C(N)N)C(=O)N1CCC[C@H]1C(=O)N[C@@H](CCCCN)C(N)=O`, the IC50 in [1] was 23.1 nM; in [3], 650 nM. In addition, in experiment [2], the Ratio was above 2600. This molecule also registered an inhibition at 60 µM in [11] of 41.7%.

Consider `CC[C@H](C)[C@H](NC(=O)[C@H](CCCNC(=N)N)NC(=O)[C@H](CCCNC(=N)N)NC(=O)[C@H](CC(C)C)NC(=O)[C@H](Cc1ccccc1)NC(=O)[C@@H](CCCCN)NC(=O)CNC(=O)[C@@H](N)Cc1ccc(O)cc1)C(=O)N[C@@H](CCCNC(=N)N)C(=O)N1CCC[C@H]1C(=O)N[C@@H](CCCCN)C(N)=O`, for which the concentration for half-maximal inhibition (IC50) turned out to be 380 nM in experiment [1] and 1900 nM in experiment [3].

For `CC[C@H](C)[C@H](NC(=O)[C@H](CCCN=C(N)N)NC(=O)[C@H](CCCN=C(N)N)NC(=O)[C@H](CC(C)C)NC(=O)[C@H](Cc1ccccc1)NC(=O)[C@@H](Cc1ccccc1)NC(=O)CNC(=O)[C@@H](N)Cc1ccc(O)cc1)C(=O)N[C@@H](CCCN=C(N)N)C(=O)N1CCC[C@H]1C(=O)N[C@@H](CCCCN)C(N)=O`, the Ratio is 15 in [5], 125 in experiment [6] and 62 in experiment [2]. Moreover, the figures for the IC50 in experiment [1], in [3] and in [4] were 5.9 nM, 86 nM and 370 nM, respectively.

Consider `CC[C@H](C)[C@H](NC(=O)[C@H](CCCN=C(N)N)NC(=O)[C@H](CCCN=C(N)N)NC(=O)[C@H](CC(C)C)NC(=O)[C@H](Cc1ccccc1)NC(=O)[C@@H](CCCCN)NC(=O)CNC(=O)[C@@H](N)Cc1ccc(O)cc1)C(=O)N[C@@H](CCCN=C(N)N)C(=O)N1CCC[C@H]1C(=O)N[C@@H](CCCCN)C(N)=O`, for which the Ratio in experiment [5] turned out to be 5; in experiment [6], 42; in experiment [2], 55. Also, the IC50 in experiment [4] amounted to 21000 nM.

As to `CC[C@H](C)[C@H](NC(=O)[C@H](CCCN=C(N)N)NC(=O)[C@H](CCCN=C(N)N)NC(=O)[C@H](CC(C)C)NC(=O)[C@H](Cc1ccccc1)NC(=O)[C@@H](NC(=O)CNC(=O)[C@@H](N)Cc1ccc(O)cc1)[C@@H](C)c1c(C)cccc1C)C(=O)N[C@@H](CCCN=C(N)N)C(=O)N1CCC[C@H]1C(=O)N[C@@H](CCCCN)C(N)=O`, the values for the IC50 in [1], in experiment [3] and in experiment [4] were 113 nM, 2800 nM and 40800 nM, respectively. Moreover, in experiment [2], the Ratio was found to be 360.

In the case of `CC[C@H](C)[C@H](NC(=O)[C@H](CCCNC(=N)N)NC(=O)[C@H](CCCNC(=N)N)NC(=O)[C@H](CC(C)C)NC(=O)[C@H](Cc1ccccc1)NC(=O)[C@@H](CCC(=O)O)NC(=O)CNC(=O)[C@@H](N)Cc1ccc(O)cc1)C(=O)N[C@@H](CCCNC(=N)N)C(=O)N1CCC[C@H]1C(=O)N[C@@H](CCCCN)C(N)=O`, the values for the half-maximal inhibitory concentration (IC50) in [1] and in experiment [3] were 1100 nM and 2500 nM, respectively.

As for `CC[C@H](C)[C@H](NC(=O)[C@H](CCCN=C(N)N)NC(=O)[C@H](CCCN=C(N)N)NC(=O)[C@H](CC(C)C)NC(=O)[C@H](Cc1ccccc1)NC(=O)[C@H](Cc1ccccc1)NC(=O)CNC(=O)[C@@H](N)Cc1ccc(O)cc1)C(=O)N[C@@H](CCCN=C(N)N)C(=O)N1CCC[C@H]1C(=O)N[C@@H](CCCCN)C(N)=O`, the results for the Ratio in experiment [5], in [6] and in [2] were 30, 315 and 1.2, respectively. Besides, the IC50 in experiment [1] is 0.89 nM; in experiment [3], 27.1 nM; in experiment [4] it was 1.1 nM.

Regarding `CC[C@H](C)[C@H](NC(=O)[C@H](CCCN=C(N)N)NC(=O)[C@H](CCCN=C(N)N)NC(=O)[C@H](CC(C)C)NC(=O)[C@H](Cc1ccccc1)NC(=O)[C@@H](NC(=O)CNC(=O)[C@@H](N)Cc1ccc(O)cc1)[C@@H](C)c1ccccc1)C(=O)N[C@@H](CCCN=C(N)N)C(=O)N1CCC[C@H]1C(=O)N[C@@H](CCCCN)C(N)=O`, the results for the Ratio in experiment [5], in experiment [6] and in experiment [2] were 11, 13 and 18, respectively. Moreover, the IC50 was determined as 121 nM in experiment [1], 1350 nM in experiment [3] and 2190 nM in [4].
